Assay results as given in ChEMBL document CHEMBL3779787, “Amorfrutin C Induces Apoptosis and Inhibits Proliferation in Colon Cancer Cells through Targeting Mitochondria” (J Nat Prod, 2016).
Calls of active or inactive are those of the source. The rule behind the calls is not given here.

Legend:
HT-29 [1] = test: Antiproliferative activity against human HT-29 cells assessed as cellular DNA content at 20 uM after 48 hrs by CyQUANT NF fluorescence assay in presence of PPAR siRNA; type: functional, cell-based
Method in brief: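 HT-29 reverse-transfected with equimolar siRNA pool against PPARα, β/δ, γ (10 nM each) or 30 nM nonspecific siRNA, seeded 850 cells/well. After 48 h, 20 μM compound added for a further 48 h. Relative cell number from DNA content; means ± SD, n = 8.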

HT-29 [2] = test: Induction of apoptosis in human HT-29 cells assessed as permanent opening of mitochondrial permeability transition pore at 30 uM after 30 mins calcein/CoCl2 staining-based fluorescence assay; type: functional, cell-based
Method in brief: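 Trypsinized HT-29 (10^6 cells/mL) in HBSS/Ca with 10 nM calcein and 400 μM CoCl2. Pretreated 60 min at 37 °C with 2 μM cyclosporin A or vehicle, then test compound for 30 min at 37 °C. Washed; mitochondrial calcein fluorescence by flow cytometry; means ± SEM, n = 6.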

HT-29 [3] = test: Induction of apoptosis in human HT-29 cells assessed as increase in cleaved caspase 3 at 30 uM after 6 hrs by DAPI staining-based fluorescence microscopy; type: functional, cell-based
Method in brief: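 HT-29 on coverslips treated 30 μM for 6 h, fixed in 4% formaldehyde, permeabilized with 0.3% Triton X-100, blocked in goat serum. Anti-cleaved caspase 3 (1:200) overnight at 4 °C, then Alexa Fluor 488 secondary (1:1000) 1 h. DAPI counterstain; imaged by fluorescence microscopy.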

[4] = target: T1, Peroxisome proliferator-activated receptor alpha (Homo sapiens, UniProt Q07869); test: Competitive binding affinity to PPARalpha (unknown origin) by TR-FRET assay
T1 sequence (Q07869 whole entry): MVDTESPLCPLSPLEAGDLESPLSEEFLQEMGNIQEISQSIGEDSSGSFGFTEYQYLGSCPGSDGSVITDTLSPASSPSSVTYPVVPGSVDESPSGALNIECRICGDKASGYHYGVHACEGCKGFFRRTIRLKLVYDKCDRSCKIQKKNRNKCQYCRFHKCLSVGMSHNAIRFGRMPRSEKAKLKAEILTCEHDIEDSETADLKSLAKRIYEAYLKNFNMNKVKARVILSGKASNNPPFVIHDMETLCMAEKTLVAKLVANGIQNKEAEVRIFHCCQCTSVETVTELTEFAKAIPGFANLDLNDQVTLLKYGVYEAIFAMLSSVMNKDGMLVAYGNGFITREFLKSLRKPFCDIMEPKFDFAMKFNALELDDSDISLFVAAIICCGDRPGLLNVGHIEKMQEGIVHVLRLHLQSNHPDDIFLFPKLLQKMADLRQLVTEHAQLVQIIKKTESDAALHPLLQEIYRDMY

HT-29 [5] = test: Downregulation of cyclin A2 expression in human HT-29 cells at 10 uM after 48 hrs by immunoblotting method; type: functional, cell-based
Method in brief: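 HT-29 exposed to 10 μM for 48 h; whole-cell lysates immunoblotted for the indicated proteins (total and cleaved PARP for the apoptosis line).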

HT-29 [6] = test: Induction of apoptosis in human HT-29 cells assessed as mitochondrial membrane depolarization at 30 uM by JC-1 dye-based fluorescence assay in presence of cyclosporinA; type: functional, cell-based
HT-29 [7] = test: Induction of apoptosis in human HT-29 cells at 30 uM after 24 hrs by annexin V-FLUOS/propidium iodide staining-based flow cytometry in presence of cyclosporine A; type: functional, cell-based
Method in brief: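 For 24 h, HT-29 cells were exposed to 30 μM compound with or without cyclosporin A (2 μM). Apoptosis and necrosis were scored by annexin V-FLUOS/propidium iodide flow cytometry. Means ± SEM, n = 3.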

MCF7 = test: Antiproliferative activity against human MCF7 cells assessed as cellular DNA content after 96 hrs by CyQUANT NF fluorescence assay; type: functional, cell-based; conditions: MCF7, 96 h
Method in brief: (§1)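 Cells seeded at 750 (HT-29), 250 (PC-3) or 900 (T84, MCF7) cells/well, treated next day with concentration series for 72 h (HT-29, PC-3) or 96 h (T84, MCF7). Relative cell number from cellular DNA content by fluorescent DNA-binding dye. Variable-slope fit; efficiency = maximal inhibition (100% − Bottom) vs untreated; IC50 relative to the compound's own maximal efficiency.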

HT-29 [8] = test: Induction of cell cycle arrest in human HT-29 cells assessed as accumulation at G0/G1 phase at 10 uM by flow cytometry (reference value: 66%); type: functional
HT-29 [9] = test: Antiproliferative activity against human HT-29 cells assessed as cellular DNA content at 20 uM after 48 hrs by CyQUANT NF fluorescence assay in presence of 3H-1,2-dithiole-3-thione; type: functional, cell-based
Method in brief: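 HT-29 given concentration series of test compound with or without antioxidant (NAC 1 mM, GSH 2.5 mM, D3T 25 μM, α-tocopherol 50 μM, ascorbic acid 500 μM) for 48 h. Relative cell number from DNA-binding fluorescent dye; means ± SD, n = 4.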

HT-29 [10] = test: Induction of apoptosis in human HT-29 cells assessed as DNA fragmentation by measuring cytoplasmic oligonucleosome level at 30 uM by ELISA; type: functional, cell-based
Method in brief: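 Cytosolic DNA by ELISA after 4 h treatment. BrdU method: cells (13 000/well) prelabelled with 10 μM BrdU for 2 days at 37 °C, unincorporated BrdU removed before treatment. Oligonucleosome method: 20 000 cells/well, 1 day at 37 °C. Cell-free background subtracted, normalized to vehicle; means ± SEM, n = 4.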

HT-29 [11] = test: Induction of ROS generation in human HT-29 cells at 30 uM by CM-H2DCFDA staining-based fluorescence assay in presence of 3H-1,2-dithiole-3-thione; type: functional, cell-based
Method in brief: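 HT-29 (15 000 cells/well) loaded with 50 μM CM-H2DCFDA in PBS for 30 min at 37 °C, washed, then 60 min in phenol red-free DMEM/F-12. 30 μM compound added alone or with NAC 1 mM, GSH 2.5 mM, D3T 25 μM, α-tocopherol 50 μM or ascorbic acid 500 μM. Fluorescence 485/530 nm read kinetically at 37 °C for 22 h; area under curve; means ± SEM, n = 7.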

HT-29 [12] = test: Induction of cell cycle arrest in human HT-29 cells assessed as accumulation at S phase at 10 uM by flow cytometry (reference value: 11%); type: functional
[13] = Dissociation constant, pKa of the compound by UV metric method; type: physicochemical
Method in brief: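 UV-metric titration with 0.15 M KCl at 25 °C: pH 12.0–2.0 at 32–26 μM in methanol/water cosolvent, and pH 12.5–8.9 at 30–21 μM in water.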

HT-29 [14] = test: Increase in extracellular acidification rate in human HT-29 cells at 2 uM measured for 20 to 150 mins by time-resolved fluorescence assay relative to control; type: functional
Method in brief: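 HT-29 cells seeded 80 000/well, incubated overnight at 37 °C without CO2. Washed and loaded with pH-sensitive time-resolved fluorescence probe in low-buffering medium (1 mM PBS pH 7.4, 20 mM glucose, salts), 10 min at 37 °C, then compound added, wells unsealed. Read 200 min at 37 °C; lifetime converted to pH, rate taken 20–150 min as H+ change/min; n = 8.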

HT-29 [15] = test: Antiproliferative activity against human HT-29 cells assessed as cellular DNA content after 72 hrs by CyQUANT NF fluorescence assay relative to control; type: functional; method in brief: as §1

## COc1c(CC=C(C)C)c(O)c(C(=O)O)c(CCc2ccccc2)c1CC=C(C)C
HT-29 [1]
  Activity: Active
HT-29 [2]
  Activity: Active
HT-29 [3]
  Activity: Active
[4]
  Ki: 9.1 µM
HT-29 [5]
  Activity: Active
HT-29 [6]
  Activity: Active
HT-29 [7]
  Activity: Active
MCF7
  IC50: 14 µM
HT-29 [8]
  Activity: 89%
HT-29 [9]
  Activity: Active
HT-29 [10]
  Activity: Active
HT-29 [11]
  Activity: inactive
HT-29 [12]
  Activity: 2%
[13]
  pKa: 3.5
HT-29 [14]
  fold change (FC): 3
HT-29 [15]
  Efficacy: 95%
